Reference: ChEMBL document CHEMBL2169753, “Pharmacophore-based virtual screening and biological evaluation of small molecule inhibitors for protein arginine methylation” (J Med Chem, 2012)
The source made the active and inactive calls. The calls are words filed in the database; no cut-off is given here.

Assays:
[1] = system: LNCaP; test: Inhibition of cell proliferation of human LNCAP cells in regular medium after 3 days; format: functional
In short: (§1)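 LNCaP C-81 cells (passage 80–120) grown in phenol red-positive RPMI 1640 with 5% FBS, 2 mM glutamine, 50 µg/ml gentamicin at 37°C, 5% CO2. Plated at 2×10³ cells/well for 3 days, then exposed to compound (DMSO stock diluted 1000×; DMSO-matched controls) for 3 days. Cells counted with an image-based counter and normalized to control. Three independent experiments in triplicate, mean ± SD.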

[2] = system: LNCaP; test: Inhibition of cell proliferation of human LNCAP cells in steroid reduced condition after 3 days; format: functional
In short: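 C-81 cells (passage 80–120) plated at 2×10³ cells/well for 3 days, then starved 2 days in phenol red-free RPMI 1640 with 5% charcoal/dextran-treated FBS, 2 mM glutamine, 50 µg/ml gentamicin and 1 nM DHT. Refed with this medium, then treated for 3 days (solvent controls). Cells counted and normalized to control. Three independent experiments in triplicate, mean ± SD.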

[3] = system: LNCaP; test: Antiproliferative activity against human LNCAP cells in regular medium after 3 days; format: functional, cell-based; in short: as §1
[4] = target: T1, Histone H4 (Homo sapiens, UniProt P62805); test: Binding affinity to fluorescein-labeled Histone H4(1-20) by spectrofluorometry
In short: (§2)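 H4(1-20) peptide bearing fluorescein on a Dpr residue, 1 µM, in 50 mM HEPES pH 8.0, 10 mM NaCl, 1 mM DTT at 30°C. Titrated with compound from 1 to 100 µM. Excitation 498 nm; emission intensity followed at 523–524 nm. Kd taken from the fluorescence titration.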

[5] = target: Protein arginine N-methyltransferase 5 (Homo sapiens) (UniProt O14744); test: Inhibition of His6x-tagged PRMT5 expressed in Escherichia coli BL21 (DE3) using Histone H4(1-20 substrate in the presence of [14C] SAM assessed as residual activity at 30 uM by liquid scintillation counting
Sequence of Protein arginine N-methyltransferase 5 (Homo sapiens) (O14744 whole entry): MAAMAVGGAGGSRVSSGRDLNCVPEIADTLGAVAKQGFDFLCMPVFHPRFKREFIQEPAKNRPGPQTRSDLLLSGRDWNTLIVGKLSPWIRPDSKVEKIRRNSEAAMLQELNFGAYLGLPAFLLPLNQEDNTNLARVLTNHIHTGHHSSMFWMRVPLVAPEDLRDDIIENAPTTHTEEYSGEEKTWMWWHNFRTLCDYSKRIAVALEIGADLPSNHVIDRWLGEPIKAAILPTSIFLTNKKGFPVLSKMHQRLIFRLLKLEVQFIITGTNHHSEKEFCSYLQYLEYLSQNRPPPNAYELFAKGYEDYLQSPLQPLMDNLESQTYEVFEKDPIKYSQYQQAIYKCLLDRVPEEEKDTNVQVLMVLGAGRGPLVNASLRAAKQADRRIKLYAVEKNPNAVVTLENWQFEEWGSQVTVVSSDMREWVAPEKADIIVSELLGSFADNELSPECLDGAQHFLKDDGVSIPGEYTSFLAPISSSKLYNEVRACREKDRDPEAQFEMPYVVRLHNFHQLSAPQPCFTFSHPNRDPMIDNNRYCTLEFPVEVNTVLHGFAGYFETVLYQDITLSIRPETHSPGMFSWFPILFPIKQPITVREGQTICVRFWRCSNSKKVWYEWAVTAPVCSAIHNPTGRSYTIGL
In short: (§3)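 Recombinant PRMT4 (0.3 µM) with H3(1-31) at 400 µM, or PRMT5 (1 µM) with H4(1-20) at 2 µM. Substrate and 5 µM [14C]-SAM preincubated 5 min in 50 mM HEPES pH 8.0, 10 mM NaCl, 1 mM DTT at 30°C before enzyme was added. Reactions run 2 h (PRMT4) or 6 h 30 min (PRMT5), with or without 30 µM compound in 2% DMSO. Stopped on P81 paper, washed with NaHCO3, counted by scintillation. Activity normalized to no-inhibitor control.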

[6] = target: T2, Histone-arginine methyltransferase CARM1 (Homo sapiens) (UniProt Q86X55); test: Inhibition of His6x-tagged PRMT4 expressed in Escherichia coli BL21 (DE3) using Histone H3(1-31) substrate in the presence of [14C] SAM assessed as residual activity at 30 uM by liquid scintillation counting; in short: as §3
T2 sequence (whole entry): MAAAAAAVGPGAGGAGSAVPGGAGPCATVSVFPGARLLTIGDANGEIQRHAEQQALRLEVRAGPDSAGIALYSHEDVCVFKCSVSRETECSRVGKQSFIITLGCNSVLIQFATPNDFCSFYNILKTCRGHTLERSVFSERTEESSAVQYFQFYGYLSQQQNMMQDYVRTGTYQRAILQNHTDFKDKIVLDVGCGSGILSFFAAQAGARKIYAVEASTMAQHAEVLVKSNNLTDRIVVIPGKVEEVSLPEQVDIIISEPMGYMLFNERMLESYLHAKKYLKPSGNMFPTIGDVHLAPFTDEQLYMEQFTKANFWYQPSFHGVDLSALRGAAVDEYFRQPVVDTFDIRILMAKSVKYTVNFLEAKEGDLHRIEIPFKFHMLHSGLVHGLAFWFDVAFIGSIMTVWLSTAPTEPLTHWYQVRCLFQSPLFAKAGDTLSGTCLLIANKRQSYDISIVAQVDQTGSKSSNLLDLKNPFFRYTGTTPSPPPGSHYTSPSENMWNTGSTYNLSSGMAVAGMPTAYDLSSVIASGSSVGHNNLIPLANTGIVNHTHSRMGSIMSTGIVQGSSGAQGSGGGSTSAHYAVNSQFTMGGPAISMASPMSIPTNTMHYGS

[7] = target: Histone acetyltransferase p300 (Homo sapiens, UniProt Q09472); test: Inhibition of recombinant p300 HAT domain using Histone H4(1-20) substrate assessed as inhibition of histone acetyltransferase activity after 10 mins by liquid scintillation counting
Sequence of Histone acetyltransferase p300 (Q09472 whole entry, the tested form may be a part): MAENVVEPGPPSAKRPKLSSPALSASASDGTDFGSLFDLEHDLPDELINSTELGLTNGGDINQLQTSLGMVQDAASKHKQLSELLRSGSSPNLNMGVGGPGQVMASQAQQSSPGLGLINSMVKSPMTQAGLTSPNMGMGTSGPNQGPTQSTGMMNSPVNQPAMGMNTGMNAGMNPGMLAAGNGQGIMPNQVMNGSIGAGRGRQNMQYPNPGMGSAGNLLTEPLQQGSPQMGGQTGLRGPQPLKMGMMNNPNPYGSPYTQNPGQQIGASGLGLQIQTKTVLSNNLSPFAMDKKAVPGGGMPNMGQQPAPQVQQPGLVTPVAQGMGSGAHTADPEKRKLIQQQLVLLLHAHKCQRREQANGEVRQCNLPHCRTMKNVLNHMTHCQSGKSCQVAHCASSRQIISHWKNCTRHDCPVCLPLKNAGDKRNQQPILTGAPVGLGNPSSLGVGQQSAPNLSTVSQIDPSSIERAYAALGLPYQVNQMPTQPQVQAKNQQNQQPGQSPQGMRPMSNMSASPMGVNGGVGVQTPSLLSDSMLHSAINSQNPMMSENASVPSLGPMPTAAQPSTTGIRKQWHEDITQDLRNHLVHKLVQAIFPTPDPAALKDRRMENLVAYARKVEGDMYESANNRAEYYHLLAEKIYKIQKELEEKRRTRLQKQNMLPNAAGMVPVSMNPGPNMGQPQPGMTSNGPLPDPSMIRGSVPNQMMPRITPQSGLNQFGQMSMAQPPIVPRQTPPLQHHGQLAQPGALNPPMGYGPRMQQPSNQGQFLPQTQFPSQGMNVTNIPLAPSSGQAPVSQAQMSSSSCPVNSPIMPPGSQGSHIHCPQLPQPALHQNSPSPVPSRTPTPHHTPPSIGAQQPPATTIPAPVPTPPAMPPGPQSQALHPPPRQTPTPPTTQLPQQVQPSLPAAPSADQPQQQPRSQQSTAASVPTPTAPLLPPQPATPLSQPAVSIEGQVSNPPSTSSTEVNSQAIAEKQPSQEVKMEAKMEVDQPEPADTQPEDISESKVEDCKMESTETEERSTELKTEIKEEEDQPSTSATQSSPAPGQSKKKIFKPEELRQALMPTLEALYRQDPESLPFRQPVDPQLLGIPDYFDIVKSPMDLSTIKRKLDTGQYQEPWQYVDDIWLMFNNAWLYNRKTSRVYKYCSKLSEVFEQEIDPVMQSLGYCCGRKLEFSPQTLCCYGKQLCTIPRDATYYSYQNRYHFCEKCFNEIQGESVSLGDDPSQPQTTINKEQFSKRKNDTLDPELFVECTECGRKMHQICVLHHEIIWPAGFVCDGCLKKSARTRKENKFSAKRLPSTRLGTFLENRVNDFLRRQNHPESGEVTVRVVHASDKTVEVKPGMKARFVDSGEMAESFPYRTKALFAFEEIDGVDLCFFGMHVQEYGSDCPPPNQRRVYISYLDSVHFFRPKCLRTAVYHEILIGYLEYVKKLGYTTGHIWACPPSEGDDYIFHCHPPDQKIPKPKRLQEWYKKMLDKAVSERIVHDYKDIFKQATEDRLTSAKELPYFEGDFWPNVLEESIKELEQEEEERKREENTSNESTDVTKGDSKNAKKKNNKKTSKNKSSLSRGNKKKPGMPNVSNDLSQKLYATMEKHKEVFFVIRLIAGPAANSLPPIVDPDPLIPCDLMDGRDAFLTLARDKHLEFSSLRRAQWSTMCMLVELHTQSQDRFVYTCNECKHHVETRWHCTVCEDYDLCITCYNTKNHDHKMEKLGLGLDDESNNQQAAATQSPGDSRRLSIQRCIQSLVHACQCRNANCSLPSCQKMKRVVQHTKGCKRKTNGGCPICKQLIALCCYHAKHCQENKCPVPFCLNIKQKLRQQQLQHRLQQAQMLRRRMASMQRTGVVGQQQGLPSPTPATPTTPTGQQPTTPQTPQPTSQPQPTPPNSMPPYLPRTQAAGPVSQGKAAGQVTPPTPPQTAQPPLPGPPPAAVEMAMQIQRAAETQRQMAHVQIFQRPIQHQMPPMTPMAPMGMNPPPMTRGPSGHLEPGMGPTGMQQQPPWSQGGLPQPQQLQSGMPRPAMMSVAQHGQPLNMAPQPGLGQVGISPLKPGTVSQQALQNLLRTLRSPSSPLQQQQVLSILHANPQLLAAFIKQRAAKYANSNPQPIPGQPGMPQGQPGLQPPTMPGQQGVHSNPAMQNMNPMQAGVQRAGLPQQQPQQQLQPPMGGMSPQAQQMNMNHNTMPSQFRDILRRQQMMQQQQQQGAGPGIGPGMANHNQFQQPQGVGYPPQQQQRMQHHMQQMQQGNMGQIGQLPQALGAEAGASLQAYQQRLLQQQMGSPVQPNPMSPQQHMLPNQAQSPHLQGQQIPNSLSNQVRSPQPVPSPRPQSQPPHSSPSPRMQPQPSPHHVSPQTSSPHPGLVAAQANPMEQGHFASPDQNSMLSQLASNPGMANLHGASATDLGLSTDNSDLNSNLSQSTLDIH
In short: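 p300 HAT domain (residues 1287–1666), 0.03 µM, incubated with 10 µM H4-20, 5 µM [14C]-acetyl CoA and increasing compound in 50 mM HEPES pH 8.0, 50 mM NaCl, 0.5 mM DTT, 1 mM EDTA at 30°C for 10 min. Stopped on P81 paper and counted by liquid scintillation. Fractional activity plotted against concentration to give IC50.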

[8] = target: T1, Histone H4; test: Binding affinity to fluorescein-labeled Histone H4(1-20) assessed as peptide fluorescence quenching by spectrofluorometry; in short: as §2

With `O=C(NN=C1C=CC(=NOS(=O)(=O)c2ccccc2)C=C1)c1cc2ccccc2cc1O` the “inhibition (INH)” value [1] was 70%, the “inhibition (INH)” value [2] was 30% and the inhibition [3] was “Dose-dependent effect”.

In the case of `O=C(c1ccc(O)c(NC(=O)c2cccc3ccccc23)c1)c1ccc(O)c(NC(=O)c2cccc3ccccc23)c1`, the “inhibition (INH)” value [1] is reported as 32%, the Kd [4] is reported as 23.8 µM and the Activity [5] is reported as 20%. For the same molecule, the Activity [6] was 38%, the IC50 [7] was 15.2 µM and the inhibition [7] was “Dose-dependent effect”. The Activity [8] was “Active”.
